Measurements reported in PMC12597218 (Chemmedchem, 2025).
Converted amounts (≈) assume the structure as drawn.

Assays:
[1] = system: Nrf2 (ARE stimulation) in HEK293‐ARE‐Luc reporter cell line; experiment: Intracellular Nrf2 activation assay; format: cell-based; details: 24 h; for Nrf2 activity, fold change in luminescence intensity compared with the control group: test sample 10 μM, n = 3; for Intracellular Nrf2 activating effect at lower concentration (dose‐dependency): 5 μM
Procedure, shortened: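 HEK293‐ARE‐Luc (NRF2/ARE luciferase stable line) cells (2.0 × 10⁴/well) were grown 24 h, then given test compound in DMSO (1, 2.5, 5 or 10 μM) for 24 h. One‐step luciferase reagent was added for 15 min at room temperature and luminescence read. Activation is expressed as the luminescence ratio to vehicle control, n = 3. tBHQ served as reference.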

[2] = Parallel artificial membrane permeability assay; format: in vitro ADME; details: PAMPA
[3] = Metabolic stability in human liver microsomes; format: in vitro ADME; details: pH 7.4
Procedure, shortened: (§1)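 Test compound (1 μM) with human or mouse liver microsomes (0.2 mg mL⁻¹), 1 mM EDTA and 0.1 M phosphate (pH 7.4) was preincubated 5 min. Reaction was started with 1 mM NADPH (final) and run 30 min at 37 °C. Samples were quenched in acetonitrile with methyltestosterone internal standard, and parent loss versus time zero was measured by LC–MS/MS. CLint was scaled using 48.8/45.4 mg protein per g liver and 25.7/87.5 g liver per kg (human/mouse). Two technical replicates.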

[4] = system: HEK293‐ARE‐Luc cells; experiment: Cytotoxicity; format: cell-based; details: concentrations up to 50 μM
Procedure, shortened: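 HEK293‐ARE‐Luc cells (5.0 × 10⁴/well; DMEM, 10% FBS, 37 °C, 5% CO₂) were grown 24 h, then exposed to test compound added in DMSO for 24 h. CCK‐8 (WST‐8) reagent was added for 4 h and absorbance read at 420 nm. Cell viability was calculated, n = 3.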

[5] = Protein binding ratio; format: in vitro ADME; details: bovine, 10% FBS (fetal bovine serum), pH 7.4
Procedure, shortened: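 Test compound (1 μM) in 10% FBS (150 μL) was dialysed against 150 μL of 0.1 M phosphate buffer (pH 7.4) across a 12–14 kDa MWCO membrane, 37 °C, 6 h, 80 rpm. Buffer and serum samples were matrix‐matched, precipitated with acetonitrile/IS, and analysed by LC‐MS/MS. fu = C_buffer/C_plasma. Two technical replicates.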

[6] = Solubility in PBS; format: physicochemical; details: 37 °C, pH 7.4, aqueous buffer, kinetic from dmso stock
Procedure, shortened: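 A 10 mM DMSO stock of test compound was diluted into PBS and rotated at 1,000 rpm, 37 °C, for 4 h. The solution was filtered through a 0.45 μm PVDF membrane by centrifugation. […] Two technical replicates.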

[7] = system: HO‐1 and NQO1 mRNA; experiment: Nrf2 target gene mRNA expression in RAW264.7 cells; format: cell-based, Murine; details: 8 h
Procedure, shortened: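 RAW264.7 murine macrophage‐like cells (DMEM, 10% FBS, 37 °C, 5% CO₂) were treated with test compound for 8 h. HO‐1 and NQO1 mRNA were then measured by quantitative real‐time RT‐PCR with gene‐specific primers, with GAPDH primers also listed. Experiments were independent, at least three times. Mean ± SD.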

[8] = Metabolic stability in mouse liver microsomes; format: in vitro ADME; details: pH 7.4
Procedure, shortened: as §1

[9] = system: LPS‐stimulated RAW264.7 cells; experiment: Anti‐inflammatory effect in LPS‐stimulated RAW264.7 cells; format: cell-based, Murine; details: RAW264.7, pretreated 8 h
Procedure, shortened: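 For NO, RAW264.7 cells (5 × 10⁵ cells/500 μL; DMEM, 10% FBS, 37 °C, 5% CO₂) were treated with test compound, given LPS (1 μg mL⁻¹) after 8 h, and incubated 16 h at 37 °C. Supernatant was mixed with Griess reagent and absorbance read at 540 nm. NO was quantified against a NaNO₂ standard. Mean ± SD.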

[10] = target: Keap1‐DC domain and the ETGE‐motif fragment peptide of Nrf2 (Homo sapiens, UniProt Q14145); experiment: Fluorescence polarization; format: binding
Procedure, shortened: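 Fluorescence polarization read-out, using a commercial Keap1–Nrf2 inhibitor screening kit run according to the manufacturer's protocol with slight modifications.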

[11] = LPS 1 μg mL^−1, ELISA and RT‐PCR

Keap1‐DC domain and the ETGE‐motif fragment peptide of Nrf2, sequence (Q14145 2-624 limits assumed): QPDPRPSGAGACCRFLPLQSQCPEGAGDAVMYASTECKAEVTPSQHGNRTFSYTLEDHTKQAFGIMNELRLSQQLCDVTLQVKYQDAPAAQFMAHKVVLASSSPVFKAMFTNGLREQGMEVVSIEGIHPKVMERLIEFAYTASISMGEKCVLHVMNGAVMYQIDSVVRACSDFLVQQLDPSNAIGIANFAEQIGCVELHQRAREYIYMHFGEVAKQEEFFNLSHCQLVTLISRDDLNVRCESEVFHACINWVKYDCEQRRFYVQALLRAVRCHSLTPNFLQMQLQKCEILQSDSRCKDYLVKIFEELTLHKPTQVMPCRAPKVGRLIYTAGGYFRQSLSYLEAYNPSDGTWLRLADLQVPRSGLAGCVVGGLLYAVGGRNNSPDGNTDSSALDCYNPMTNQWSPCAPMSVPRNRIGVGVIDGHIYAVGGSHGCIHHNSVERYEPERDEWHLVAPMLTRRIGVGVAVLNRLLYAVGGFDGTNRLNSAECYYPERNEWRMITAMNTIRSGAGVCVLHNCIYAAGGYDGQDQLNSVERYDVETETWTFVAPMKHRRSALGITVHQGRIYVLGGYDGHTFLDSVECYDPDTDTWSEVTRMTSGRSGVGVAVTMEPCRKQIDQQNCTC

CCOc1ccc(S(=O)(=O)Nc2cc(CC(=O)Nc3ccccc3)c(NS(=O)(=O)c3ccc(OCC)cc3)c3ccccc23)cc1 [Compound 5h, 2‐(1,4‐Bis((4‐ethoxyphenyl)sulfonamido)naphthalen‐2‐yl)‐N‐phenylacetamide]
Nrf2 activity, fold change in luminescence intensity compared with the control group [1]: no effect on Nrf2 activity

CCOc1ccc(S(=O)(=O)Nc2cc(CC(=O)N3CCCC3)c(NS(=O)(=O)c3ccc(OCC)cc3)c3ccccc23)cc1 [Compound 5i, N,N′‐(2‐(2‐Oxo‐2‐(pyrrolidin‐1‐yl)ethyl)naphthalene‐1,4‐diyl)bis(4‐ethoxybenzenesulfonamide)]
Papp at 4 h [2]: 3.06 ×10⁻⁶ cm/s | CLint scaled at 1 μM [3]: 546 mL/min/kg | Cytotoxicity (WST‐8 assay) [4]: did not exhibit cytotoxicity | fraction unbound at 6 h, 1 μM [5]: < 0.0342 | solubility at 4 h [6]: 2.65 µM (≈ 1.69 µg/mL) | NQO1 mRNA expression, increase ([7]; 12.5 µM and higher concentrations): approximately 50 fold | HO‐1 mRNA expression ([7]; 12.5 μM): significantly upregulated | HO‐1 mRNA expression at higher concentrations ([7]; concentrations above 12.5 μM): downregulated the gene relative to the peak expression | CLint scaled at 1 μM [8]: 2290 mL/min/kg | CCL2 expression [9, 11]: dose‐dependent reduction | TNF‐α expression [9, 11]: dose‐dependent reduction | Nitric oxide (NO) level ([9]; LPS 1 μg mL^−1, Griess reagent): dose‐dependent reduction | iNOS expression ([9]; LPS 1 μg mL^−1, RT‐PCR): dose‐dependent reduction | Intracellular Nrf2 activating effect at lower concentration (dose‐dependency) [1]: notable activity | IC50 [10]: 1.07 ± 0.04 µM

CCOc1ccc(S(=O)(=O)Nc2cc(CC(=O)N3CCCCC3)c(NS(=O)(=O)c3ccc(OCC)cc3)c3ccccc23)cc1 [Compound 5j, N,N′‐(2‐(2‐Oxo‐2‐(piperidin‐1‐yl)ethyl)naphthalene‐1,4‐diyl)bis(4‐ethoxybenzenesulfonamide)]
Intracellular Nrf2 activating effect at lower concentration (dose‐dependency) [1]: notable activity | Nrf2 activity, fold change in luminescence intensity compared with the control group [1]: notable Nrf2 activation effects | IC50 [10]: 2.43 ± 0.17 µM

Cc1cc(=O)n(-c2ccccc2)n1C [antipyrine]
Papp at 4 h [2]: 23.1 ×10⁻⁶ cm/s

COCCc1ccc(OCC(O)CNC(C)C)cc1 (stereo not shown) [metoprolol]
Papp at 4 h [2]: 1.85 ×10⁻⁶ cm/s

CC(C)(C)c1cc(O)ccc1O [tBHQ, tert‐butylhydroquinone, reference compound]
Nrf2 activity, fold change in luminescence intensity compared with the control group [1]: approximately tenfold
